# Source: PubChem
# Only some compounds are listed: those with a hit (about 3.1% of all), similar ones and a draw of the others.
# CSC inhib = blocks cancer stem cells; cancer stem cell-like cells viability, luminescence; inhibition, % at 7.5 µM; 300,000 compounds, 1.1% hits; in the data active = inhibition above about 75%; tested in HMLE shEcad cells
# Beta cell apopt = blocks beta cell apoptosis; INS-1E cytokine-induced death, ATP luminescence, 48 h; percent of positive-control rescue, neutral wells zero; protection from apoptosis, % (concentration not given with the values); 300,000 compounds, 0.8% hits; AID 435005;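 active = Every replicate reaches about 75%, or at least half do and their mean reaches it too, limit read from the data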;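 also: 0% = cytokine-treated negative control wells and 100% = positive control rescue; higher means more ATP so stronger rescue from cytokine killing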
# PolyA inhibitor = inhibitors of polyadenylation in S. cerevisiae | S. cerevisiae SKY197-pL101 polyadenylation reporter, beta-gal luminescence; efflux-impaired pdr1/pdr3 knockout yeast; score 100 = 6 SD above DMSO | activity score, % at 12 µM | 300,000 compounds, 0.02% hits | AID 1875;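 active = lowest replicate activity score at least 50, where 100 means six control SD above control mean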;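 also: yeast exposed to compound for 9 h at 30 °C; higher score means more reporter readthrough which indicates perturbed polyadenylation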
# Calb FLC = C. albicans growth modulation with fluconazole. AID 1979. growth inhibition, % (concentration not given with the values). 300,000 compounds, 0.57% hits. C. albicans CaCi-2 (fluconazole-resistant clinical isolate) + fluconazole, Alamar Blue growth, 48 h;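 active = growth inhibition above about 58% in most replicates, limit read from the data, passing the limit was not always enough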;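 also: all wells also contain fluconazole at 8 µg/ml as a sub-toxic cotreatment; 0% = median of DMSO wells and 100% = median of geldanamycin control wells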
# HIF act = HIF pathway transcriptional activation; U2OS HRE-luciferase reporter, luminescence; normalized: DMSO 0%, desferrioxamine 100%; 300,000 compounds, 0.32% hits; activation, % at 7.5 µM (by protocol); AID 1910;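 active = mean activation of at least 10% of the iron chelator positive control signal, with at least half of replicates also reaching 10%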
# T cruzi repl = blocks replication of Trypanosoma cruzi; T. cruzi beta-gal in NIH3T3, luminescence, 90 h; inhibition, % (no concentration beside the values); 300,000 compounds, 1.4% hits; AID 1885;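 active = mean inhibition across valid replicates above about 55%, limit read from the data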;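 also: signal also drops with host cell toxicity which is not excluded here; 0% = plate median of DMSO wells and 100% = zero luminescence signal; higher percent means less beta-gal luminescence so fewer parasites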
#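 Incubation – ≥90 h infection period, 3 h prior cell attachment · System – NIH/3T3 fibroblasts plus reporter T. cruzi · Doses – compound pinned at 50 nL/well, DMSO · Read-out basis – percent inhibition of parasite-derived β-gal signal · Signal – luminescent β-galactosidase signal after 60 min lysis · Also added – 5000 T. cruzi trypomastigotes/well · Medium – Low-serum DMEM with 2% FBS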
# * = called active by the depositor; ? = inconclusive; . = not tested or not shown.
SMILES,CSC inhib,Beta cell apopt,PolyA inhibitor,Calb FLC,HIF act,T cruzi repl
COc1ccccc1N1CCN(CCN2C(=O)C3CCCCN3C2=O)CC1 (stereo unspecified),-13,-6,4,-6,-14,0
O=C(Nc1ccc(-c2nnc3n2CCCCC3)cc1)c1ccco1,-3,-2,2,-7,0,-9
O=C(Nc1nc(-c2ccccc2)cs1)c1ccccc1NS(=O)(=O)c1ccc(F)cc1,121*,90*,-19,49,1,-8
O=[N+]([O-])c1nn(-c2ccc3c(c2)OCCO3)n(O)c1=Nc1ccccc1,9,5,-29,38,-6,41
COc1cc(C(=O)OC(C)c2ccc(F)cc2)ccc1OCC(=O)N1CCOCC1 (stereo unspecified),-9,-8,.,.,.,.
CCOc1ccc(OCc2ccc(C(=O)N/N=C(\C)c3ccccn3)cc2)cc1,-8,102*,-21,?,1,41
O=C(NCc1nc(-c2ccc(C(F)(F)F)cc2)no1)Nc1cc(Cl)cc(Cl)c1,134*,110*,-13,-8,-1,60*
COc1ccc(NC(=O)c2sccc2SCc2cccc(C(F)(F)F)c2)cc1,22,1,-3,2,0,69*
COc1cc(F)c(S(=O)(=O)N2CCOc3ccccc32)cc1OC,4,0,-5,-4,-1,3
Nc1nc(CN2CCCCCC2)nc(Nc2ccc(F)cc2)n1,3,-7,10,-4,-1,-2
CCc1ccccc1NC(=S)N1CCCCCC1,0,0,.,117*,.,.
C=C(C)COc1ccc(-c2n[nH]c(C)c2-c2ccc(OC)c(OC)c2)c(O)c1,81*,21,-7,1,0,20
Cc1nc(N2CCN(C(=O)c3ccco3)CC2)nc2c1C(=O)CCC2,-13,0,-14,-7,3,-17
CC1CCC(C(C)C)C(OCC(O)CNC(C)c2ccccc2)C1 (stereo unspecified),17,7,4,-11,0,20
N#Cc1c(N2CCN(C(=O)c3ccco3)CC2)nc(-c2ccccc2)c2c1CCCC2,43,69,-9,19,0,61*
COc1ccc(S(=O)(=O)N2CCCCCC2)cc1C(=O)OCC(=O)NC(N)=O,5,.,2,-4,0,1
Cc1cccnc1Nc1nc(-c2ccc(O)cc2O)cs1,29,-8,-5,-9,3,10
NC(=S)N/N=C/c1ccc(-c2ccc([N+](=O)[O-])cc2)o1,-6,-8,0,-8,2,16
COc1cccc(CN(C)C(=O)CSc2nc3ccccc3[nH]2)c1OC,1,-1,-1,-8,-1,3
CC(C)=CCC12Oc3cc(O)ccc3C1(O)Oc1cc(O)c([C@H]3C=C(C)CC(c4ccc(O)cc4O)[C@H]3C(=O)c3ccc(O)cc3O)c(O)c1C2=O (stereo partly specified),-10,-2,-4,-10,0,3
CCOc1ccc(C(=O)CCC(=O)NCC(=O)Nc2c(C)cccc2C)cc1,.,-2,.,.,.,.
Brc1cccc(CSc2nnc(-c3ccncc3)o2)c1,21,-7,.,81*,.,.
O=[N+]([O-])c1nn(-c2ccc3c(c2)OCCO3)n(O)c1=NC1CCCC1,-5,19,27,9,1,90*
O=C(CNC(=S)N(Cc1ccccc1)Cc1cccs1)NCc1ccc(F)cc1,.,.,-11,-5,0,-4
Cc1cccc(NS(=O)(=O)c2ccc(C(=O)N3CC(C)OC(C)C3)cc2)c1C (stereo unspecified),-12,-2,0,13,0,3
SMILES,CSC inhib,Beta cell apopt,PolyA inhibitor,Calb FLC,HIF act,T cruzi repl
Cn1cccc1C(=O)NC(=O)COC(=O)c1cc(S(=O)(=O)N2CCCCC2)ccc1Cl,-6,7,24,5,46*,10
O=C(COC(=O)c1ccc([N+](=O)[O-])s1)NCc1ccccc1,-1,-3,3,-1,-1,18
CC(=O)C1=NN(c2ccc(Cl)cc2)C(c2ccc3c(c2)OCO3)N(C(C)=O)N1C (stereo unspecified),23,1,-6,-7,0,23
CCCCn1c(=N)n(CC(=O)c2ccc(Br)s2)c2ccccc21,36,83*,-21,3,-3,15
Cc1ccc(N(CCC#N)C(=O)COC(=O)C2CCN(S(=O)(=O)c3ccc4c(c3)OCCO4)CC2)cc1,-8,-1,-1,-7,0,-3
O=C(/C=C/c1ccc(O)cc1)c1ccc(NC2=C(N3CCCCC3)C(=O)c3ccccc3C2=O)cc1,90*,10,-1,46,.,17
C=CCn1c(C)cc(C(=O)CSc2nc(N)cc(N)n2)c1C,-10,1,6,108*,0,-10
SC(COCc1ccccc1)CN1CCN(Cc2ccc3c(c2)OCO3)CC1 (stereo unspecified),34,6,33,1,0,55*
CC(CCc1ccccc1)N1CCN(Cc2ccccc2)CC1 (stereo unspecified),-5,2,-14,-24,0,58*
C/C(=N\NC(=O)Cc1ccc(Cl)cc1)c1ccc(F)cc1,-7,-2,-9,-24,1,-16
CCc1c(C2(O)CCCCC2)[nH]c2ccc(C(F)(F)F)cc12,84*,20,-20,-13,-1,10
Oc1ccc(CN2CCCCC2)c2cccnc12,23,5,-24,103*,1,68*
O=C(COc1ccccc1)Nc1nnc(S(=O)(=O)N2CCCCCC2)s1,4,-4,-5,-9,0,12
